# Data from ChEMBL document CHEMBL5357066, “Development of Novel Membrane Disrupting Lipoguanidine Compounds Sensitizing Gram-Negative Bacteria to Antibiotics” (ACS Med Chem Lett, 2024).
# Columns and labels:
# Pseudomonas aeruginosa [1] = assay: Antibacterial activity against Pseudomonas aeruginosa NCTC 13437 assessed as bacterial growth inhibition incubated for overnight by microbroth dilution method; format: functional
# Summary of the method: (§1)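 Broth microdilution in Tryptic Soy Broth. DMSO stocks were diluted in TSB as 2-fold series. Overnight TSB cultures were back-diluted to OD 0.01 and mixed 1:1 with compound. Incubation was overnight at 37 °C. MIC was the lowest concentration without visible growth (<0.1 OD600). DMSO vehicle was checked at equivalent concentrations.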
# Staphylococcus aureus [2] = assay: Antibacterial activity against methicillin sensitive Staphylococcus aureus ATCC 9144 assessed as bacterial growth inhibition incubated for overnight by microbroth dilution method; format: functional
# Summary of the method: (§2)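 Microbroth dilution in Tryptic Soy Broth. DMSO stocks were diluted in TSB as 2-fold series. Overnight TSB cultures were back-diluted to OD 0.01 and mixed 1:1 with compound. Incubation was overnight at 37 °C. MIC is the lowest concentration with no visible growth (<0.1 OD600). DMSO at equivalent concentrations was checked.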
# Staphylococcus aureus [3] = assay: Antibacterial activity against methicillin resistant Staphylococcus aureus NCTC 13616 assessed as bacterial growth inhibition incubated for overnight by microbroth dilution method; format: functional; summary of the method: as §2
# Staphylococcus aureus [4] = assay: Antibacterial activity against methicillin resistant Staphylococcus aureus USA 300 assessed as bacterial growth inhibition incubated for overnight by microbroth dilution method; format: functional; summary of the method: as §2
# Enterococcus faecalis [5] = assay: Antibacterial activity against vancomycin resistant Enterococcus faecalis NCTC 12201 assessed as bacterial growth inhibition incubated for overnight by microbroth dilution method; format: functional; summary of the method: as §2
# Enterococcus faecium = assay: Antibacterial activity against vancomycin resistant Enterococcus faecium NCTC 12204 assessed as bacterial growth inhibition incubated for overnight by microbroth dilution method; format: functional; summary of the method: as §2
# Acinetobacter baumannii [6] = assay: Antibacterial activity against Acinetobacter baumannii AYE assessed as bacterial growth inhibition incubated for overnight by microbroth dilution method; format: functional; summary of the method: as §1
# Acinetobacter baumannii [7] = assay: Antibacterial activity against Acinetobacter baumannii ATCC 17978 assessed as bacterial growth inhibition incubated for overnight by microbroth dilution method; format: functional; summary of the method: as §1
# Pseudomonas aeruginosa [8] = assay: Antibacterial activity against Pseudomonas aeruginosa PAO1 assessed as bacterial growth inhibition incubated for overnight by microbroth dilution method; format: functional; summary of the method: as §1
# Escherichia coli [9] = assay: Antibacterial activity against Escherichia coli NCTC 12923 assessed as bacterial growth inhibition incubated for overnight by microbroth dilution method; format: functional; summary of the method: as §1
# Klebsiella pneumoniae [10] = assay: Synergistic antibacterial activity against Klebsiella pneumoniae NCTC 13368 assessed as rifampicin MIC at <=0.25 times MIC incubated for overnight by microbroth dilution checkerboard assay; format: functional
# Summary of the method: (§3)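 Checkerboard microdilution under MIC conditions (TSB, overnight, 37 °C). Two-fold series of each agent were combined on one plate before bacteria were added, and single-agent MICs were measured on the same plate. FIC = sum of combination MIC/alone MIC for each agent, taken from the most synergistic well. Three independent repeats, mean ± SD. ≤0.5 was taken as strong synergy and 0.5–<1 as weak.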
# Klebsiella pneumoniae [11] = assay: Synergistic antibacterial activity against […] Klebsiella pneumoniae M6 assessed as rifampicin MIC at <=0.25 times MIC incubated for overnight by microbroth dilution checkerboard assay; format: functional
# Summary of the method: (§4)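 Checkerboard run under the MIC conditions (TSB, overnight, 37 °C). Antibiotic and lipoguanidine 2-fold series were combined on one plate before bacteria were added. Growth/no-growth was scored as for the MIC (<0.1 OD600). Single-agent MICs were measured on the same plates. Three independent repeats were done.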
# Acinetobacter baumannii [12] = assay: Synergistic antibacterial activity against Acinetobacter baumannii AYE assessed as rifampicin MIC at <=0.25 times MIC incubated for overnight by microbroth dilution checkerboard assay; format: functional; summary of the method: as §3
# Acinetobacter baumannii [13] = assay: Synergistic antibacterial activity against Acinetobacter baumannii ATCC 17978 assessed as rifampicin MIC at <=0.25 times MIC incubated for overnight by microbroth dilution checkerboard assay; format: functional; summary of the method: as §3
# Pseudomonas aeruginosa [14] = assay: Synergistic antibacterial activity against Pseudomonas aeruginosa PAO1 assessed as rifampicin MIC at <=0.25 times MIC incubated for overnight by microbroth dilution checkerboard assay; format: functional
# Summary of the method: (§5)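 Checkerboard microdilution in Tryptic Soy Broth, run like the MIC assay. Overnight TSB cultures were back-diluted to OD 0.01 and added 1:1 to the combined two-fold series of both agents, then incubated overnight at 37 °C. Growth/no-growth was called at <0.1 OD600. MICs alone were read on the same plates. FIC index came from the most synergistic well; three independent repeats, mean ± SD.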
# Pseudomonas aeruginosa [15] = assay: Synergistic antibacterial activity against Pseudomonas aeruginosa NCTC 13437 assessed as rifampicin MIC at <=0.25 times MIC incubated for overnight by microbroth dilution checkerboard assay; format: functional; summary of the method: as §5
# Escherichia coli [16] = assay: Synergistic antibacterial activity against Escherichia coli NCTC 12923 assessed as rifampicin MIC at <=0.25 times MIC incubated for overnight by microbroth dilution checkerboard assay; format: functional; summary of the method: as §3
# Staphylococcus aureus [17] = assay: Antibacterial activity against methicillin sensitive Staphylococcus aureus 1199B assessed as bacterial growth inhibition incubated for overnight by microbroth dilution method; format: functional; summary of the method: as §2
# Acinetobacter baumannii [18] = assay: Synergistic antibacterial activity against Acinetobacter baumannii AYE assessed as bacterial growth inhibition incubated for overnight in presence of PBMN by microbroth dilution method relative to control; format: functional
# Summary of the method: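 Adapted broth microdilution in TSB. The test compound was in a 2-fold dilution series, with PMBN added at a fixed 30 µg/mL. Bacteria at OD 0.02 were added, and plates were incubated overnight at 37 °C. Growth/no growth was read as for the MIC (<0.1 OD600).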
# Klebsiella pneumoniae [19] = assay: Synergistic antibacterial activity against Klebsiella pneumoniae NCTC 13368 assessed as fold change in rifampicin MIC at <=0.25 times MIC incubated for overnight by microbroth dilution checkerboard assay relative to rifampicin alone; format: functional; summary of the method: as §4
# Acinetobacter baumannii [20] = assay: Synergistic antibacterial activity against Acinetobacter baumannii AYE assessed as fold change in rifampicin MIC at <=0.25 times MIC incubated for overnight by microbroth dilution checkerboard assay relative to rifampicin alone; format: functional; summary of the method: as §3
# Acinetobacter baumannii [21] = assay: Synergistic antibacterial activity against Acinetobacter baumannii ATCC 17978 assessed as fold change in rifampicin MIC at <=0.25 times MIC incubated for overnight by microbroth dilution checkerboard assay relative to rifampicin alone; format: functional; summary of the method: as §3
# Pseudomonas aeruginosa [22] = assay: Synergistic antibacterial activity against Pseudomonas aeruginosa PAO1 assessed as fold change in rifampicin MIC at <=0.25 times MIC incubated for overnight by microbroth dilution checkerboard assay relative to rifampicin alone; format: functional; summary of the method: as §5
# Pseudomonas aeruginosa [23] = assay: Synergistic antibacterial activity against Pseudomonas aeruginosa NCTC 13437 assessed as fold change in rifampicin MIC at <=0.25 times MIC incubated for overnight by microbroth dilution checkerboard assay relative to rifampicin alone; format: functional; summary of the method: as §5
# Escherichia coli [24] = assay: Synergistic antibacterial activity against Escherichia coli NCTC 12923 assessed as fold change in rifampicin MIC at <=0.25 times MIC incubated for overnight by microbroth dilution checkerboard assay relative to rifampicin alone; format: functional; summary of the method: as §3
# Klebsiella pneumoniae [25] = assay: Antibacterial activity against Klebsiella pneumoniae M6 assessed as bacterial growth inhibition incubated for overnight by microbroth dilution method
# Klebsiella pneumoniae [26] = assay: Antibacterial activity against ESBL Klebsiella pneumoniae NCTC 13368 assessed as bacterial growth inhibition incubated for overnight by microbroth dilution method
# Enterococcus faecalis [27] = assay: Antibacterial activity against vancomycin sensitive Enterococcus faecalis NCTC 775 assessed as bacterial growth inhibition incubated for overnight by microbroth dilution method
SMILES,MIC (Pseudomonas aeruginosa [1]),MIC (Staphylococcus aureus [2]),MIC (Staphylococcus aureus [3]),MIC (Staphylococcus aureus [4]),MIC (Enterococcus faecalis [5]),MIC (Enterococcus faecium),MIC (Acinetobacter baumannii [6]),MIC (Acinetobacter baumannii [7]),MIC (Pseudomonas aeruginosa [8]),MIC (Escherichia coli [9]),MIC (Klebsiella pneumoniae [10]),MIC (Klebsiella pneumoniae [11]),MIC (Acinetobacter baumannii [12]),MIC (Acinetobacter baumannii [13]),MIC (Pseudomonas aeruginosa [14]),MIC (Pseudomonas aeruginosa [15]),MIC (Escherichia coli [16]),MIC (Staphylococcus aureus [17]),fold change (FC) (Klebsiella pneumoniae [19]),fold change (FC) (Acinetobacter baumannii [20]),other results
CCCCCCCCCCNC(=N)NCCCCN,> 128 µg/mL,16 µg/mL,32 µg/mL,32 µg/mL,> 128 µg/mL,> 128 µg/mL,> 128 µg/mL,> 128 µg/mL,> 128 µg/mL,128 µg/mL,0.25 µg/mL,≤ 0.125 µg/mL,≤ 0.125 µg/mL,≤ 0.125 µg/mL,≤ 0.125 µg/mL,≤ 0.125 µg/mL,≤ 0.125 µg/mL,32 µg/mL,>=4,>=4,inhibition (INH) (Acinetobacter baumannii [18]): <20%; fold change (FC) (Acinetobacter baumannii [21]): >=4; fold change (FC) (Pseudomonas aeruginosa [22]): >=4; fold change (FC) (Pseudomonas aeruginosa [23]): >=4; fold change (FC) (Escherichia coli [24]): >=4; MIC (Klebsiella pneumoniae [25]): > 128 µg/mL; MIC (Klebsiella pneumoniae [26]): > 128 µg/mL; MIC (Enterococcus faecalis [27]): 128 µg/mL
CC/C=C\C/C=C\C/C=C\CCCCCCCCNC(=N)NCCCCN,> 128 µg/mL,8 µg/mL,8 µg/mL,4 µg/mL,8 µg/mL,8 µg/mL,128 µg/mL,128 µg/mL,> 128 µg/mL,32 µg/mL,≤ 0.125 µg/mL,≤ 0.125 µg/mL,≤ 0.125 µg/mL,≤ 0.125 µg/mL,16 µg/mL,16 µg/mL,1 µg/mL,8 µg/mL,>=4,>=4,fold change (FC) (Acinetobacter baumannii [21]): >=4; fold change (FC) (Pseudomonas aeruginosa [22]): 0; fold change (FC) (Pseudomonas aeruginosa [23]): 0; fold change (FC) (Escherichia coli [24]): >=4; MIC (Klebsiella pneumoniae [25]): 128 µg/mL; MIC (Klebsiella pneumoniae [26]): > 128 µg/mL; MIC (Enterococcus faecalis [27]): 8 µg/mL
CCCCCCCC/C=C\CCCCCCCCNC(=N)NCCCCN,> 128 µg/mL,4 µg/mL,4 µg/mL,2 µg/mL,4 µg/mL,4 µg/mL,16 µg/mL,8 µg/mL,128 µg/mL,8 µg/mL,≤ 0.125 µg/mL,16 µg/mL,≤ 0.125 µg/mL,≤ 0.125 µg/mL,16 µg/mL,16 µg/mL,8 µg/mL,4 µg/mL,>=4,>=4,inhibition (INH) (Acinetobacter baumannii [18]): <20%; fold change (FC) (Acinetobacter baumannii [21]): >=4; fold change (FC) (Pseudomonas aeruginosa [22]): 0; fold change (FC) (Pseudomonas aeruginosa [23]): 0; fold change (FC) (Escherichia coli [24]): 0; MIC (Klebsiella pneumoniae [25]): 8 µg/mL; MIC (Klebsiella pneumoniae [26]): 128 µg/mL; MIC (Enterococcus faecalis [27]): 4 µg/mL
